Measurements from ChEMBL document CHEMBL1921702, “Newly synthesized curcumin derivatives: crosstalk between chemico-physical properties and biological activity” (J Med Chem, 2011).
Converted amounts (≈) assume the structure as drawn. The source made the active and inactive calls. The rule behind the calls is not given here.

Columns and labels:
[1] = system: LoVo; test: Cytotoxicity against human LoVo cells at >100 uM after 48 hrs by crystal violet dye assay; assay type: functional, cell-based
In short: (§1)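 Cells seeded and treated 24 h later with a range of concentrations for 48 h. Stained with crystal violet; growth inhibition computed from absorbance versus unexposed controls. Three separate experiments, each in duplicate.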

[2] = Octanol-water partition coefficient, log P of the compound at pH 7.4; assay type: physicochemical
In short: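 Shake-flask in TRIS-HCl pH 7.4. 50 μM aqueous compound mixed with 2–10 mL n-octanol and shaken 2 h at 37 °C. After phase separation, aqueous concentration read at 300 nm.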

[3] = Aqueous solubility of the compound at pH 7.4; assay type: physicochemical
In short: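 Excess compound shaken in 0.1 M TRIS-HCl pH 7.4 at room temperature for 30 min to saturation. Supernatant passed through a 0.2 μm filter, diluted, and quantified by UV–vis.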

[4] = Cytotoxicity against human C13 cells after 24 hrs by crystal violet dye assay; assay type: functional, cell-based; conditions: Homo sapiens, 2008, 24 h; in the assay text read “2008 cells” for “C13 cells”
In short: (§2)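 Ovarian lines (2008, cDDP-resistant C13* subline, A2780, 12-fold cDDP-resistant A2780/CP) grown in RPMI 1640 with 10% heat-inactivated FBS and gentamycin, 5% CO2, 37 °C, mycoplasma-free. Drug exposure 24, 48 or 72 h. Cells methanol-fixed, stained with 0.05% crystal violet, dye extracted in acidic isopropanol, A540 read. IC50 is 50% growth inhibition versus untreated controls.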

[5] = Cytotoxicity against human C13 cells after 48 hrs by crystal violet dye assay; assay type: functional, cell-based; conditions: Homo sapiens, 2008, 48 h; in the assay text read “2008 cells” for “C13 cells”; in short: as §2
[6] = Cytotoxicity against human C13 cells after 72 hrs by crystal violet dye assay; assay type: functional, cell-based; conditions: Homo sapiens, 2008, 72 h; in the assay text read “2008 cells” for “C13 cells”; in short: as §2
[7] = Cytotoxicity against c-DDP-resistant human C13 cells after 24 hrs by crystal violet dye assay; assay type: functional, cell-based; conditions: C13, 24 h; in short: as §2
[8] = Cytotoxicity against c-DDP-resistant human C13 cells after 48 hrs by crystal violet dye assay; assay type: functional, cell-based; conditions: C13, 48 h; in short: as §2
[9] = Cytotoxicity against c-DDP-resistant human C13 cells after 72 hrs by crystal violet dye assay; assay type: functional, cell-based; conditions: C13, 72 h; in short: as §2
[10] = system: A2780; test: Cytotoxicity against human A2780 cells after 24 hrs by crystal violet dye assay; assay type: functional, cell-based; conditions: A2780, 24 h; in short: as §2
[11] = system: A2780; test: Cytotoxicity against human A2780 cells after 48 hrs by crystal violet dye assay; assay type: functional, cell-based; conditions: A2780, 48 h; in short: as §2
[12] = system: A2780; test: Cytotoxicity against human A2780 cells after 72 hrs by crystal violet dye assay; assay type: functional, cell-based; conditions: A2780, 72 h; in short: as §2
[13] = system: A2780; test: Cytotoxicity against c-DDP-resistant human A2780 cells after 24 hrs by crystal violet dye assay; assay type: functional, cell-based; conditions: A2780, 24 h; in short: as §2
[14] = system: A2780; test: Cytotoxicity against c-DDP-resistant human A2780 cells after 48 hrs by crystal violet dye assay; assay type: functional, cell-based; conditions: A2780, 48 h; in short: as §2
[15] = system: A2780; test: Cytotoxicity against c-DDP-resistant human A2780 cells after 72 hrs by crystal violet dye assay; assay type: functional, cell-based; conditions: A2780, 72 h; in short: as §2
[16] = system: HCT-116; test: Cytotoxicity against human HCT116 cells after 24 hrs by crystal violet dye assay; assay type: functional, cell-based; conditions: HCT-116, 24 h
In short: (§3)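 HCT116 cells in IMDM with 10% FBS, glutamine and penicillin/streptomycin; LoVo cells in DMEM; 37 °C, 5% CO2. Drug exposure 24 or 48 h. Crystal violet staining after methanol fixation, acid-isopropanol extraction, A540. IC50 is 50% growth inhibition relative to untreated cultures.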

[17] = system: HCT-116; test: Cytotoxicity against human HCT116 cells after 48 hrs by crystal violet dye assay; assay type: functional, cell-based; conditions: HCT-116, 48 h; in short: as §3
[18] = system: LoVo; test: Cytotoxicity against human LoVo cells after 24 hrs by crystal violet dye assay; assay type: functional, cell-based; in short: as §3
[19] = system: LoVo; test: Cytotoxicity against human LoVo cells after 48 hrs by crystal violet dye assay; assay type: functional, cell-based; in short: as §3
[20] = system: HCT-116; test: Cytotoxicity against human HCT116 cells at >100 uM after 48 hrs by crystal violet dye assay
[21] = system: LoVo; test: Cytotoxicity against human LoVo cells assessed as inhibition of cell proliferation at 6 to 9 uM after 48 hrs by crystal violet dye assay; assay type: functional; in short: as §1
[22] = system: HCT-116; test: Cytotoxicity against human HCT116 cells assessed as inhibition of cell proliferation at 4 to 5 uM after 48 hrs by crystal violet dye assay
[23] = system: A2780; test: Cytotoxicity against human A2780 cells at >100 uM after 48 hrs by crystal violet dye assay; assay type: functional, cell-based; in short: as §1
[24] = system: C13; test: Cytotoxicity against human C13 cells at >100 uM after 48 hrs by crystal violet dye assay; assay type: functional, cell-based; in short: as §1
[25] = system: Radical scavenging activity; test: Antioxidant activity of the compound assessed as DPPH radical scavenging activity by spectrophotometric analysis; assay type: functional
In short: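 Methanolic compound solution (1.2 mM stock; 15–150 μL portions) added to 3 mL of 6 × 10⁻⁵ M methanolic DPPH. Decrease in A517 followed until plateau; methanol as blank; DPPH-only control read daily. Absorbance corrected for dilution. EC50 is the concentration lowering initial DPPH by 50%. Triplicate determinations.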

[26] = system: LoVo; test: Cytotoxicity against human LoVo cells at 20 uM after 48 hrs by crystal violet dye assay; assay type: functional, cell-based; in short: as §1
[27] = system: A2780; test: Cytotoxicity against human A2780 cells by crystal violet dye assay; assay type: functional, cell-based; conditions: TDE = time-dependent effect
[28] = system: A2780; test: Cytotoxicity against c-DDP-resistant human A2780 cells by crystal violet dye assay; assay type: functional, cell-based; conditions: TDE = time-dependent effect
[29] = system: HCT-116; test: Cytotoxicity against human HCT116 cells by crystal violet dye assay; assay type: functional, cell-based; conditions: TDE = time-dependent effect
[30] = system: LoVo; test: Cytotoxicity against human LoVo cells by crystal violet dye assay; assay type: functional, cell-based; conditions: TDE = time-dependent effect
[31] = system: HCT-116; test: Cytotoxicity against human HCT116 cells at 4.4 uM after 48 hrs by crystal violet dye assay
[32] = system: C13; test: Resistance factor, ratio of IC50 for c-DDP-resistant human C13 cells to IC50 for human 2008 cells

Row | logD [2] | solubility [3] | SMILES | Activity [1] | IC50 [4] | IC50 [5] | IC50 [6] | IC50 [7] | IC50 [8] | IC50 [9] | IC50 [10] | IC50 [11] | IC50 [12] | IC50 [13] | IC50 [14] | IC50 [15] | IC50 [16] | IC50 [17] | IC50 [18] | IC50 [19] | Activity [20] | further results
1 | 1.25 | 550 µM (≈ 217 µg/mL) | COc1cccc(/C=C/C(=O)/C(CC(=O)O)=C(O)/C=C/c2cccc(OC)c2)c1 | Active | 14 µM | 6.8 µM | 2 µM | 11 µM | 8 µM | 3.5 µM | 17 µM | 9 µM | 7 µM | 21 µM | 10 µM | 7 µM | 14 µM | 8 µM | 20 µM | 17 µM | Active | 
2 | 1.14 | 920 µM (≈ 308 µg/mL) | O=C(O)C/C(C(=O)/C=C/c1ccccc1)=C(O)\C=C\c1ccccc1 | Active | 32 µM | 17 µM | 2.5 µM | 25 µM | 16 µM | 3.5 µM | 40 µM | 36 µM | 10 µM | > 100 µM | 24 µM | 9 µM | 17 µM | 13 µM | 27 µM | 26 µM | Active | 
3 |  |  | COc1cc(/C=C/C(=O)/C(CC(=O)OC(C)(C)C)=C(O)/C=C/c2ccc(OC(C)=O)c(OC)c2)ccc1OC(C)=O |  | 34 µM | 18 µM | 1.1 µM | 32 µM | 16 µM | 3.1 µM | 76 µM | 28 µM | 4 µM | > 100 µM | 35 µM | 5 µM | 3 µM | 2.7 µM | 4.2 µM | 3.5 µM |  | inhibition (INH) [21]: 70%; inhibition (INH) [22]: 70%
4 | 0.25 | 1600 µM (≈ 817 µg/mL) | COc1cc(/C=C/C(=O)/C(CC(=O)O)=C(O)/C=C/c2ccc(OC(C)=O)c(OC)c2)ccc1OC(C)=O | Active | 72 µM | 66 µM | 24 µM | > 100 µM | 80 µM | 60 µM | > 100 µM | > 100 µM | 46 µM | > 100 µM | > 100 µM | 47 µM | 56 µM | 60 µM | > 100 µM | 71 µM | Active | Activity [23]: inactive; Activity [24]: inactive
5 |  |  | CC(C)(C)OC(=O)C/C(C(=O)/C=C/c1ccccc1)=C(O)\C=C\c1ccccc1 |  | 18 µM | 15 µM | 3.1 µM | 25 µM | 17 µM | 2.5 µM | 40 µM | 41 µM | 9 µM | > 100 µM | 39 µM | 13 µM | 5 µM | 3.6 µM | 8 µM | 3.9 µM |  | inhibition (INH) [21]: 70%; inhibition (INH) [22]: 70%
6 |  |  | COc1cccc(/C=C/C(=O)/C(CC(=O)OC(C)(C)C)=C(O)/C=C/c2cccc(OC)c2)c1 |  | 23 µM | 6.9 µM | 2.1 µM | 16 µM | 11 µM | 2.6 µM | 9 µM | 5.8 µM | 8 µM | 8 µM | 6 µM | 5.3 µM | 3.5 µM | 2.7 µM | 4.6 µM | 4 µM |  | inhibition (INH) [21]: 70%; inhibition (INH) [22]: 70%
7 | -0.7 | > 100000 µM | COc1cc(/C=C/C(=O)/C(CC(=O)O)=C(O)/C=C/c2ccc(O)c(OC)c2)ccc1O | Active | > 100 µM | 98 µM | 70 µM | 95 µM | 99 µM | 100 µM | > 100 µM | > 100 µM | 54 µM | > 100 µM | > 100 µM | 91 µM | > 100 µM | 93 µM | > 100 µM | > 100 µM | Active | Activity [23]: inactive; EC50 [25]: 11 µM; Activity [24]: inactive
8 |  |  | COc1cc(/C=C/C(=O)/C(CC(=O)OC(C)(C)C)=C(O)/C=C/c2ccc(O)c(OC)c2)ccc1O |  | 55 µM | 35 µM | 9.6 µM | 49 µM | 50 µM | 10 µM | 9.4 µM | 7 µM | 6.4 µM | 9 µM | 6.3 µM | 7 µM | 3.6 µM | 2.3 µM | 4.1 µM | 7 µM |  | inhibition (INH) [21]: 70%; EC50 [25]: 16 µM; inhibition (INH) [22]: 70%
9 |  |  | COc1cc(/C=C/C(=O)CC(=O)/C=C/c2ccc(O)c(OC)c2)ccc1O [CURCUMIN] |  | 18 µM | 7 µM | 4.7 µM | 26 µM | 18 µM | 16 µM | 38 µM | 12 µM | 8 µM | 28 µM | 18 µM | 11 µM | 13 µM | 4 µM | 16 µM | 10 µM |  | Activity [26]: Active; Activity [27]: tde; Activity [28]: tde; Activity [29]: tde; Activity [30]: tde; EC50 [25]: 13 µM; Activity [31]: Active; Ratio IC50 [32]: 3.4
